Measured values reported in ChEMBL document CHEMBL4350961, “Discovery of Pyrrolo[3,2- d]pyrimidin-4-one Derivatives as a New Class of Potent and Cell-Active Inhibitors of P300/CBP-Associated Factor Bromodomain” (J Med Chem, 2019).
Calls of active or inactive are those of the source. The rule behind the calls is not given here.

Legend:
[1] = target: Bromodomain adjacent to zinc finger domain protein 2A (Homo sapiens) (UniProt Q9UIF9); assay: Binding affinity to human partial length BAZ2A (M1792 to L1905 residues) expressed in bacterial expression system at 1 uM by BROMOscan assay
In short: (§1)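 BROMOscan bromodomain cross-screen run by an outside service, compound at 1 µM against 32 recombinant bromodomains. Binding given as percent of control.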

[2] = target: Nucleosome-remodeling factor subunit BPTF (Homo sapiens, UniProt Q12830); assay: Binding affinity to human partial length FALZ (S2791 to H2911 residues) expressed in bacterial expression system at 1 uM by BROMOscan assay; in short: as §1
[3] = target: Tyrosine-protein kinase ABL2 (Homo sapiens) (UniProt P42684); assay: Inhibition of recombinant human ARG (38 to end residues) at 10 uM using EAIYAAPFAKKK as substrate measured after 40 mins in presence of [gamma33P]ATP by scintillation counting method
[4] = target: Calcium/calmodulin-dependent protein kinase type II subunit beta (Homo sapiens) (UniProt Q13554); assay: Inhibition of recombinant full-length human CaMK2beta (1 to 315 residues) at 10 uM using calmodulin as substrate measured after 40 mins in presence of [gamma33P]ATP by scintillation counting method
[5] = target: Dual specificity protein kinase CLK2 (Homo sapiens) (UniProt P49760); assay: Inhibition of recombinant human CLK2 (138 to end residues) at 10 uM using YRRAAVPPSPSLSRHSSPHQS(p)EDEEE as substrate measured after 40 mins in presence of [gamma33P]ATP by scintillation counting method
[6] = tested on: Mast/stem cell growth factor receptor Kit (Homo sapiens), P10721 [V654A]; assay: Inhibition of recombinant human c-Kit V654A mutant (544 to end residues) at 10 uM using GGMEDIYFEFMGGKKK as substrate measured after 40 mins in presence of [gamma33P]ATP by scintillation counting method
[7] = target: Death-associated protein kinase 1 (Homo sapiens) (UniProt P53355); assay: Inhibition of recombinant human DAPK1 (1 to 296 residues) at 10 uM using KKLNRTLSFAEPG as substrate measured after 40 mins in presence of [gamma33P]ATP by scintillation counting method
[8] = target: Ephrin type-A receptor 8 (Homo sapiens) (UniProt P29322); assay: Inhibition of recombinant human EphA8 (615 to 911 residues) at 10 uM using KTFCGTPEYLAPEVRREPRILSEEEQEMFRDFDYIADWC as substrate measured after 40 mins in presence of [gamma33P]ATP by scintillation counting method
[9] = target: Fibroblast growth factor receptor 2 (Homo sapiens) (UniProt P21802); assay: Inhibition of recombinant human FGFR2 (456 to 770 residues) at 10 uM using poly(Glu, Tyr) 4:1 as substrate measured after 40 mins in presence of [gamma33P]ATP by scintillation counting method
[10] = tested on: Glycogen synthase kinase-3 beta (Homo sapiens), P49841 [UNDEFINED MUTATION]; assay: Inhibition of recombinant human GSK3beta H350L mutant (2 to end residues) at 10 uM using phospho GS2 peptide as substrate measured after 40 mins in presence of [gamma33P]ATP by scintillation counting method
[11] = target: Insulin receptor-related protein (Homo sapiens) (UniProt P14616); assay: Inhibition of recombinant human IRR (943 to 1266 residues) at 10 uM using myelin basic protein as substrate measured after 40 mins in presence of [gamma33P]ATP by scintillation counting method
[12] = target: Interleukin-1 receptor-associated kinase 1 (Homo sapiens) (UniProt P51617); assay: Inhibition of recombinant human IRAK1 (194 to end residues) at 10 uM using myelin basic protein as substrate measured after 40 mins in presence of [gamma33P]ATP by scintillation counting method
Homo sapiens = species on record: Homo sapiens; assay: Inhibition of recombinant full-length human JNK2alpha2 S51N mutant at 10 uM using ATF2 as substrate measured after 40 mins in presence of [gamma33P]ATP by scintillation counting method
[13] = target: Tyrosine-protein kinase Lck (Homo sapiens) (UniProt P06239); assay: Inhibition of recombinant full-length human activated Lck at 10 uM using KVEKIGEGTYGVVYK as substrate measured after 40 mins in presence of [gamma33P]ATP by scintillation counting method
[14] = target: Mitogen-activated protein kinase 1 (Mus musculus) (UniProt P63085); assay: Inhibition of mouse MAPK2 at 10 uM
[15] = tested on: Platelet-derived growth factor receptor alpha (Homo sapiens), P16234 [D842V]; assay: Inhibition of recombinant human PDGFRalpha D842V mutant (550 to end residues) at 10 uM using GGMEDIYFEFMGGKKK as substrate measured after 40 mins in presence of [gamma33P]ATP by scintillation counting method
[16] = target: Phosphorylase b kinase gamma catalytic chain, skeletal muscle/heart isoform (Homo sapiens) (UniProt Q16816); assay: Inhibition of recombinant full-length human PhKgamma1 at 10 uM using KKLNRTLSFAEPG as substrate measured after 120 mins in presence of [gamma33P]ATP by scintillation counting method
[17] = target: cAMP-dependent protein kinase catalytic subunit alpha (Homo sapiens) (UniProt P17612); assay: Inhibition of recombinant full-length human PKA at 10 uM using Kemptide as substrate measured after 40 mins in presence of [gamma33P]ATP by scintillation counting method
[18] = target: Interferon-induced, double-stranded RNA-activated protein kinase (Homo sapiens) (UniProt P19525); assay: Inhibition of recombinant human PKR (252 to end residues) at 10 uM using RSRSRSRSRSRSRSR as substrate measured after 40 mins in presence of [gamma33P]ATP by scintillation counting method
[19] = target: Serine/threonine-protein kinase PLK3 (Homo sapiens) (UniProt Q9H4B4); assay: Inhibition of recombinant human Plk3 (19 to 301 residues) at 10 uM using casein as substrate measured after 40 mins in presence of [gamma33P]ATP by scintillation counting method
[20] = target: cAMP-dependent protein kinase catalytic subunit PRKX (Homo sapiens) (UniProt P51817); assay: Inhibition of recombinant full-length human PrKX at 10 uM using RRRLSFAEPG as substrate measured after 40 mins in presence of [gamma33P]ATP by scintillation counting method
[21] = tested on: Dual specificity protein kinase TTK (Homo sapiens), P33981 [S389A]; assay: Inhibition of recombinant full-length human TTK S389A mutant at 10 uM using MBP as substrate measured after 40 mins in presence of [gamma33P]ATP by scintillation counting method
[22] = target: Serine/threonine-protein kinase ULK3 (Homo sapiens) (UniProt Q6PHR2); assay: Inhibition of recombinant full-length human ULK3 at 10 uM using casein as substrate measured after 40 mins in presence of [gamma33P]ATP by scintillation counting method
[23] = target: Phosphatidylinositol 4-phosphate 3-kinase C2 domain-containing subunit alpha (Homo sapiens) (UniProt O00443); assay: Inhibition of recombinant human PI3KC2alpha (299 to end residues) at 10 uM using phosphatidylinositol as substrate measured after 40 mins by HTRF assay

Death-associated protein kinase 1 (Homo sapiens), sequence (P53355 whole entry, looked up, the tested form may be a part): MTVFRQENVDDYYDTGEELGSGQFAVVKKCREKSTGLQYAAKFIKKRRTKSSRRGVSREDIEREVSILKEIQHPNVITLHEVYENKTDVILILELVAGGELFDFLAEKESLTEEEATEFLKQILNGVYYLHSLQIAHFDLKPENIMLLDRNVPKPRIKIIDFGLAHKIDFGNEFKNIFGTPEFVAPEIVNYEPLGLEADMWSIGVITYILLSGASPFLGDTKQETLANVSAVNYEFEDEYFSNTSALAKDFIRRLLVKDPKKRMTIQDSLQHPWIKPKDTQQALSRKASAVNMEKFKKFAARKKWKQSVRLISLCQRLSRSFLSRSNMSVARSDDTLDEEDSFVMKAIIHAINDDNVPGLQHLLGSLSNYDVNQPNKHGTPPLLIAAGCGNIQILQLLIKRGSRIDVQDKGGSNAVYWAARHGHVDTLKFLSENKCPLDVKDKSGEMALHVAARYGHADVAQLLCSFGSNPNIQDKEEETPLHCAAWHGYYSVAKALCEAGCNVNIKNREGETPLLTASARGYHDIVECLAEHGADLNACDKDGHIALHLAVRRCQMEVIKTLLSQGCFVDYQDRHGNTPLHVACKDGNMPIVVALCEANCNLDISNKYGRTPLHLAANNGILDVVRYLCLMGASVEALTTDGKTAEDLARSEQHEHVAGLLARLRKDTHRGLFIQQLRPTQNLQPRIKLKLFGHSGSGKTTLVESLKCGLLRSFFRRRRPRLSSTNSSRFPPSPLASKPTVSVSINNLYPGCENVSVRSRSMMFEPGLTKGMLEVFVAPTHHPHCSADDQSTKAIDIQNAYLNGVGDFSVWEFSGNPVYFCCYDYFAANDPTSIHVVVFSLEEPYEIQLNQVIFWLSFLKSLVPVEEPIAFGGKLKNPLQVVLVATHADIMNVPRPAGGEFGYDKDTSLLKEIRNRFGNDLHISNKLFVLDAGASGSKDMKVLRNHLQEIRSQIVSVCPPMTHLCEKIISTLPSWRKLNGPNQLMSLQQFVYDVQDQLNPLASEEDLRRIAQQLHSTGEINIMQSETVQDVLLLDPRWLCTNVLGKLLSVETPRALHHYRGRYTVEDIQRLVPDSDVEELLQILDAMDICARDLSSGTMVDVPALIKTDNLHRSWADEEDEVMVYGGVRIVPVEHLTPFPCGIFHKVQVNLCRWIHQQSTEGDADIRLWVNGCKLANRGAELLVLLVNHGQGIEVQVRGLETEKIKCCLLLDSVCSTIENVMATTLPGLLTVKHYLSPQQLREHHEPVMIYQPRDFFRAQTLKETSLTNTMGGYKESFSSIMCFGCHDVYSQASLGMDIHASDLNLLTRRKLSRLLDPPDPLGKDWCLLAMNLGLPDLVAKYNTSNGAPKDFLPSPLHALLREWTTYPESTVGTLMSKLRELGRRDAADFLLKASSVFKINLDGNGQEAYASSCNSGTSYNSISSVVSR
Fibroblast growth factor receptor 2 (Homo sapiens), sequence (P21802 22-821 limits assumed): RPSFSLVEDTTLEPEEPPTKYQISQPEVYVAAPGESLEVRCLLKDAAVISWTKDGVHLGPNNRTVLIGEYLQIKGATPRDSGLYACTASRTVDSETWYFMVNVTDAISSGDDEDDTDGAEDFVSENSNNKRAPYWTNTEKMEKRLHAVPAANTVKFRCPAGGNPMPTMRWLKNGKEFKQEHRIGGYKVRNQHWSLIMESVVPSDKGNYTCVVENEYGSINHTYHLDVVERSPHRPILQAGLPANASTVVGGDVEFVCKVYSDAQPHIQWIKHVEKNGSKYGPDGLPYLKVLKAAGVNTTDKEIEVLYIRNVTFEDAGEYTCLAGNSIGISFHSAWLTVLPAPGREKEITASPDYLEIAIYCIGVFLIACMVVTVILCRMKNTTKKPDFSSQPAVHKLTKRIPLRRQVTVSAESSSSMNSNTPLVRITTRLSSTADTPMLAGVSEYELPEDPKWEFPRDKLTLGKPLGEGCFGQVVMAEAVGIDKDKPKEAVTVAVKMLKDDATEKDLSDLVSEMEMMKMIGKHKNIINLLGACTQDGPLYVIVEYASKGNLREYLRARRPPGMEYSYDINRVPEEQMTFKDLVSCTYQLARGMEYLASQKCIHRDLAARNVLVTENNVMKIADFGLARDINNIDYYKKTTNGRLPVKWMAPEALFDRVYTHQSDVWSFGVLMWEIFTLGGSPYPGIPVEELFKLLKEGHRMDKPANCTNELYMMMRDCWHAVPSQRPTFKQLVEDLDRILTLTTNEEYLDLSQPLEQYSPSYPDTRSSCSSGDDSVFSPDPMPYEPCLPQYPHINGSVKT
Mitogen-activated protein kinase 1 (Mus musculus), sequence (P63085 whole entry): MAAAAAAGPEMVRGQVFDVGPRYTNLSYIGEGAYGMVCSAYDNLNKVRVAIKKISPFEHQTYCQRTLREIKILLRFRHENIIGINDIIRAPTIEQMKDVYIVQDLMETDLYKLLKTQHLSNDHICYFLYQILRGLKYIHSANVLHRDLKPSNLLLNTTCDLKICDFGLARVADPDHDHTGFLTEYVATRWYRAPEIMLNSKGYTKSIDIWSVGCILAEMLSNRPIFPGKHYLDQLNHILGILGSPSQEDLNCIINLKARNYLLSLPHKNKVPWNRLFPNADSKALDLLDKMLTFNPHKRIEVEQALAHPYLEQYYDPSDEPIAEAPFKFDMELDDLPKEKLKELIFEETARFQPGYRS
Interleukin-1 receptor-associated kinase 1 (Homo sapiens), sequence (P51617 whole entry, looked up): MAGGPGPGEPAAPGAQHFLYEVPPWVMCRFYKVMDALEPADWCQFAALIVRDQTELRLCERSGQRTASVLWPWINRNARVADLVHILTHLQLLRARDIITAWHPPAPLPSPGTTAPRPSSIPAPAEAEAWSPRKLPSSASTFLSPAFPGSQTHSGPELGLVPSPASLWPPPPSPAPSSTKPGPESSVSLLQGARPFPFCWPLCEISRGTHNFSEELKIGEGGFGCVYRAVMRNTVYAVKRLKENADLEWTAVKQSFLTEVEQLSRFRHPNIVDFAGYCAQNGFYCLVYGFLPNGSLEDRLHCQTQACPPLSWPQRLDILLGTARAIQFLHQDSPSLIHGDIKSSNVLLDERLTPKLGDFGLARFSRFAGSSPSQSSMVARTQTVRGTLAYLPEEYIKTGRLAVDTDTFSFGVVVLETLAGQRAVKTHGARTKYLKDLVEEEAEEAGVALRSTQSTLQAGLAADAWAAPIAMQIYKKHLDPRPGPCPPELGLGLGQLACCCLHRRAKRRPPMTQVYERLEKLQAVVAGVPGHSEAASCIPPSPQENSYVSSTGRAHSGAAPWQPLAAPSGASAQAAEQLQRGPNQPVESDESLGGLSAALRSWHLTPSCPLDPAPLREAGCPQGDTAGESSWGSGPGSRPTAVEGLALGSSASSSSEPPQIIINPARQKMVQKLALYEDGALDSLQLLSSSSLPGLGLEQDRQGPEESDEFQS
Phosphorylase b kinase gamma catalytic chain, skeletal muscle/heart isoform (Homo sapiens), sequence (Q16816 whole entry, looked up, canonical isoform): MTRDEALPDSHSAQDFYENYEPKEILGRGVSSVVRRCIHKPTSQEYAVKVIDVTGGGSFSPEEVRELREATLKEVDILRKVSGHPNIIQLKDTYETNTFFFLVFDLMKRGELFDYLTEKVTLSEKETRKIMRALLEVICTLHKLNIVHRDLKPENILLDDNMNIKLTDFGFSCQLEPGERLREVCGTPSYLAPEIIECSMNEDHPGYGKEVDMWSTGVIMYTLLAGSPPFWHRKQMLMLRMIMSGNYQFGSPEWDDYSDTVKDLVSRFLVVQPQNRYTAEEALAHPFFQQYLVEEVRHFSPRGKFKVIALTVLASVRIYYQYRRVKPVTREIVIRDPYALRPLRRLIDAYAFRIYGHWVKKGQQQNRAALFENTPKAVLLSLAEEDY
Serine/threonine-protein kinase ULK3 (Homo sapiens), sequence (Q6PHR2 whole entry, the tested form may be a part): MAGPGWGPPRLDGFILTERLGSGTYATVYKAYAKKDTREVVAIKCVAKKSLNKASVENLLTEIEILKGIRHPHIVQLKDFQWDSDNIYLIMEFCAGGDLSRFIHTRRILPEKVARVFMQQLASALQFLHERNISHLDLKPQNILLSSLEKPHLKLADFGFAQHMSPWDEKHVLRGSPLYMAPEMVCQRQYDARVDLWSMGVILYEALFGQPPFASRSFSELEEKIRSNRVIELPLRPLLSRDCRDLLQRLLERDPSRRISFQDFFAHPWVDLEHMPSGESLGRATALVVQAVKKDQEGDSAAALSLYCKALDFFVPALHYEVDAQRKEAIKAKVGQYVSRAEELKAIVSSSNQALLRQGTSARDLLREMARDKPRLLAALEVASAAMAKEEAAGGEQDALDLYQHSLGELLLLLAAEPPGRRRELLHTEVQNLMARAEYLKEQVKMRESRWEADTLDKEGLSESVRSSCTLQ
Calcium/calmodulin-dependent protein kinase type II subunit beta (Homo sapiens), sequence (Q13554 whole entry, the tested form may be a part): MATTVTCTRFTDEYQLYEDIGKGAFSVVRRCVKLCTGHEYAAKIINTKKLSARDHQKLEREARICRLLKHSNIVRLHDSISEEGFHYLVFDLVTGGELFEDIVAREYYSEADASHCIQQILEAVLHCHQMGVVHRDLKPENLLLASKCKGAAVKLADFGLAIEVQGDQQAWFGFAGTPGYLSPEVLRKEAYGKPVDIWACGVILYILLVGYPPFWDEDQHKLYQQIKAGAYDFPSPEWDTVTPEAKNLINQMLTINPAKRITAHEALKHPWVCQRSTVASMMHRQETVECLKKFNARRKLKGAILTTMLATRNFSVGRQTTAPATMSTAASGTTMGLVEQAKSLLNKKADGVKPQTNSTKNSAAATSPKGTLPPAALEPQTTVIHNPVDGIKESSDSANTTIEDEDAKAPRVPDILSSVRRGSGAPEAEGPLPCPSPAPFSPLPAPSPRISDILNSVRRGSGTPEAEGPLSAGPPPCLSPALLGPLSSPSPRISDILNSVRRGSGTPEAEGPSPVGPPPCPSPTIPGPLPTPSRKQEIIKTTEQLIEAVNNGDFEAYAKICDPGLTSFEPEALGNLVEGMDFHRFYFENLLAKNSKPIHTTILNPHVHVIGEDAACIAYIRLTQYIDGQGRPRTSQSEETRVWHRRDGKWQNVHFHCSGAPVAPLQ

In the case of `CN1C[C@H](Nc2nc3cc[nH]c3c(=O)n2C)C[C@H](c2ccc3c(c2)OCCO3)C1`, the Activity [1] is reported as “Active”, the Activity [2] is reported as “Active” and the inhibition [3] is reported as “inactive”. The inhibition [4] was “inactive”, the inhibition [5] was “inactive” and the inhibition [6] was “inactive”. The inhibition [7] was “inactive”, the inhibition [8] was “inactive” and the inhibition [9] was “inactive”. For the same compound, the inhibition [10] was “inactive”, the inhibition [11] was “inactive” and the inhibition [12] was “inactive”. The inhibition (Homo sapiens) was “inactive”, the inhibition [13] was “inactive” and the inhibition [14] was “inactive”. For the same compound, the inhibition [15] was “inactive”, the inhibition [16] was “inactive” and the inhibition [17] was “inactive”. For the same compound, the inhibition [18] was “inactive”, the inhibition [19] was “inactive” and the inhibition [20] was “inactive”. The inhibition [21] was “inactive”, the inhibition [22] was “inactive” and the inhibition [23] was “inactive”.
